The values that follow come from ChEMBL document CHEMBL4392853, “Characterising covalent warhead reactivity” (Bioorg Med Chem, 2019).

The source made the active and inactive calls. The rule behind the calls is not given here.

Experiment [1] can be described thus: Drug reactivity against serine in PBS buffer by NMR assay. The method in brief:
(§1)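 NMR time-course following the warhead in solution with serine, with the amino acid at 10x the warhead concentration (pseudo-first-order). Run at pH 7.4. The rate constant was taken from the gradient of the line. Single determinations.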

Experiment [2] can be described thus: Reversible drug reactivity against serine in PBS buffer by NMR assay. The method in brief: as §1
A short description of experiment [3]: Drug reactivity against cysteine in PBS buffer by NMR assay. The method in brief:
(§2)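 Warhead reactivity toward cysteine was tracked by NMR, measuring the amount of warhead remaining in solution over time. Cysteine was used at 10x the warhead concentration, giving pseudo-first-order conditions. The rate constant is the gradient of the fitted line. Runs were at pH 7.4 and also at pH 9.8. Two warheads were run in triplicate and averaged; the others were run once.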

Experiment [4] in a line: Reversible drug reactivity against cysteine in PBS buffer by NMR assay. The method in brief: as §2
Experiment [5] is described as follows: Drug reactivity against cysteine in PBS buffer assessed as rate constant by NMR assay. The method in brief:
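Warhead reacted in solution with cysteine held at 10x the warhead concentration, giving pseudo-first-order kinetics. Remaining warhead was followed over time by NMR, and the rate constant was taken from the gradient of the line. Runs were at pH 7.4 and also at pH 9.8. Two warheads were run in triplicate and averaged; all others were run once.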

Experiment [6] in a line: Irreversible drug reactivity against serine in PBS buffer by NMR assay. The method in brief:
as §1

The nature of experiment [7]: Irreversible drug reactivity against cysteine in PBS buffer by NMR assay. The method in brief: as §2
A short description of experiment [8]: Drug reactivity against cysteine in PBS buffer assessed as half life by NMR assay.

For the molecule `C#CC(=O)c1ccccc1`, the outcome in experiment [1], in experiment [2], in experiment [3] and in experiment [4] was Active.

As for `C=CC(=O)c1ccccc1`, the result in experiment [1], in experiment [2], in experiment [3] and in experiment [4] was Active.

For the molecule `O=S(=O)(F)c1ccccc1`, the result in experiment [1] and in experiment [3] was Active.

For `C=CC(=O)Nc1ccccc1`, the result in experiment [1], in experiment [2], in experiment [3] and in experiment [4] was Active. In experiment [5], the K was 8.38 ×10⁻⁵ /s.

In the case of `c1ccc(C2CO2)cc1` (stereo not drawn), the result in experiment [1], in experiment [2], in experiment [3] and in experiment [4] was Active.

Take `COC(=O)Nc1ccccc1`: the outcome in experiment [1] and in experiment [3] was Active.

Regarding `O=C1CCN1c1ccccc1`, the result in experiment [1] and in experiment [3] was inactive. In addition, the result in experiment [6] and in experiment [7] was Active.

Take `O=C1CC(c2ccccc2)N1` (stereo not drawn): the result in experiment [1] and in experiment [3] was inactive. Further, the outcome in experiment [6] and in experiment [7] was Active.

`OB1OCc2ccccc21`: the outcome in experiment [1] and in experiment [3] was inactive. Moreover, the result in experiment [2] and in experiment [4] was Active.

For `CC1(C)S[C@@H]2[C@H](N)C(=O)N2[C@H]1C(=O)O`, the result in experiment [1] and in experiment [3] was inactive. For the same molecule, the outcome in experiment [6] and in experiment [7] was Active.

As for `N#Cc1ccccn1`, the result in experiment [1] and in experiment [3] was inactive. The result in experiment [2] and in experiment [4] was Active.

Consider `N#Cc1ncccn1`, for which the result in experiment [1], in experiment [2], in experiment [3] and in experiment [4] was Active.

For the molecule `O=C(c1ccccc1)C(F)(F)F`, the outcome in experiment [1] and in experiment [3] was inactive. For the same molecule, the result in experiment [2] and in experiment [4] was Active.

For `C=CS(=O)(=O)Nc1ccccc1`, the result in experiment [1], in experiment [2], in experiment [3] and in experiment [4] was Active. Moreover, in experiment [8], the T1/2 is 17.2 min. The K in experiment [5] was found to be 6.73 ×10⁻⁴ /s.

`CN(C)C/C=C/C(=O)Nc1ccccc1`: the result in experiment [1], in experiment [2], in experiment [3] and in experiment [4] was Active.

Turning to `N#Cc1ccccc1`, the outcome in experiment [1] and in experiment [3] was inactive. The result in experiment [2] and in experiment [4] was Active.
